{"source": "ChEMBL document CHEMBL1671829", "about": "“Activation of Neuropeptide FF Receptors by Kisspeptin Receptor Ligands” (ACS Med Chem Lett, 2011)", "key": {"[1]": {"target": "T1, KiSS-1 receptor (Homo sapiens, UniProt Q969F8)", "T1 sequence (Q969F8 whole entry)": "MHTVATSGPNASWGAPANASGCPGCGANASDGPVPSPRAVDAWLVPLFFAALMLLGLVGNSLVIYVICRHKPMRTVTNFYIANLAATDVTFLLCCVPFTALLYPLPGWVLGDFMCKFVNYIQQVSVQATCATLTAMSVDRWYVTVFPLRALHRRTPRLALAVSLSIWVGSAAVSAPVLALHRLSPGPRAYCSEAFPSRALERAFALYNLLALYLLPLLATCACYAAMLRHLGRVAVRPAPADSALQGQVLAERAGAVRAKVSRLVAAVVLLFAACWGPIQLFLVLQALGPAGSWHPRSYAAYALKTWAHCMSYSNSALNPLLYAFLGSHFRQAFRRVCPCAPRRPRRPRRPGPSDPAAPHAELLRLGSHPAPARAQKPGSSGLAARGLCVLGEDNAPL", "experiment": "Agonist activity at GPR54 expressed in CHO cells assessed as increase of intracellular calcium mobilization at 10 uM after 1 hr", "type": "functional, cell-based"}, "[2]": {"target": "T2, Neuropeptide FF receptor 2 (Homo sapiens, UniProt Q9Y5X5)", "T2 sequence (Q9Y5X5 whole entry)": "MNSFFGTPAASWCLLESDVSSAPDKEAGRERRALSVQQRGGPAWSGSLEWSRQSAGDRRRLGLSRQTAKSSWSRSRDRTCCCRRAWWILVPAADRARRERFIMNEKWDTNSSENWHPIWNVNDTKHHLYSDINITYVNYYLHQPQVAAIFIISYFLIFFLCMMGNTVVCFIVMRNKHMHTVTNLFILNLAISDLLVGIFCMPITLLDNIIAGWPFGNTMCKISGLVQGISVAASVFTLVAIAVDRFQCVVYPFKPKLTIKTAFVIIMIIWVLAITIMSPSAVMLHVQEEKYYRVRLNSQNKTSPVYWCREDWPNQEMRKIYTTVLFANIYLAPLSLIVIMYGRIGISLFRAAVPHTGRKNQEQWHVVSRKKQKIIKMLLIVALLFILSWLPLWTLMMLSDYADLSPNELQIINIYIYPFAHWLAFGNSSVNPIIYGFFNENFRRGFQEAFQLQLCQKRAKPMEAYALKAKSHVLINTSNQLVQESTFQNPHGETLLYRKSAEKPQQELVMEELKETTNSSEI", "experiment": "Displacement of (D-[125I]Tyr1, MePhe3)-NPFF from NPFFR2 after 2 hrs", "in_short": "(§1)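 Dose–response inhibition of (d-[125I]Tyr1, MePhe3)-NPFF binding to NPFFR1 or NPFFR2. IC50 is the concentration giving 50% inhibition of radioligand binding, taken from dose–response curves built from triplicate data points.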"}, "[3]": {"target": "T3, Neuropeptide FF receptor 1 (Homo sapiens, UniProt Q9GZQ6)", "T3 sequence (Q9GZQ6 whole entry)": "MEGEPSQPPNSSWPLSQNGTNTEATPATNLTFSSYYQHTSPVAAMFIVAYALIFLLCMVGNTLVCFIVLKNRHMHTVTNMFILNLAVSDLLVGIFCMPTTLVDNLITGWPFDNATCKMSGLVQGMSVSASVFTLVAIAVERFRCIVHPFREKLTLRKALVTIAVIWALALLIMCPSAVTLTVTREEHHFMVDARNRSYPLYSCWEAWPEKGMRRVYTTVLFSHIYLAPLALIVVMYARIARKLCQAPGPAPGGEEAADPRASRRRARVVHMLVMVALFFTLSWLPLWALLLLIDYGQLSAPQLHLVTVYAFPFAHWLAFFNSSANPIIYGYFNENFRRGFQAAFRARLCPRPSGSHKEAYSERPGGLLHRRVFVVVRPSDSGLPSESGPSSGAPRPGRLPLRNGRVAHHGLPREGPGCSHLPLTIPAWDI", "experiment": "Displacement of (D-[125I]Tyr1, MePhe3)-NPFF from NPFFR1 after 2 hrs", "in_short": "as §1"}, "[4]": {"target": "T1, KiSS-1 receptor", "experiment": "Displacement of [125I]kisspeptin-15 from GPR54"}, "[5]": {"target": "T4, Galanin receptor type 3 (Homo sapiens) (UniProt O60755)", "T4 sequence (whole entry)": "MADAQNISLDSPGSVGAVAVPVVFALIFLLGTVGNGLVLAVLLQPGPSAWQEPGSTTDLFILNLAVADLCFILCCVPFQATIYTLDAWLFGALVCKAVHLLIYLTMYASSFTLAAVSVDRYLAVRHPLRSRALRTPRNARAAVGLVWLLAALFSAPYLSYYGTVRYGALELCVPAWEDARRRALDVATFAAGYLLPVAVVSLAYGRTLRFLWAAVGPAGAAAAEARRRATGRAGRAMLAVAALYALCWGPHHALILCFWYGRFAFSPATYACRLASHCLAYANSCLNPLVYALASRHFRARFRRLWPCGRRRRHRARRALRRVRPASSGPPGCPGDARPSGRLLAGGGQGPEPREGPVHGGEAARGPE", "experiment": "Displacement of [125I]-Tyr9-galanin from GalR3 at 10 uM after 1 hr", "in_short": "(§2)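 Single-point radioligand binding inhibition on receptor membrane preparations, test peptide at 10 μM. Radioligands are [125I]Tyr9-galanin for GALR1–3, [125I]-prolactin-releasing peptide-20 for PrRPR, and (d-[125I]Tyr1, MePhe3)-NPFF for NPFFR1 and NPFFR2. Read-out is % inhibition of specific binding, mean of duplicate analyses.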"}, "[6]": {"target": "T5, Galanin receptor type 1 (Homo sapiens) (UniProt P47211)", "T5 sequence (whole entry)": "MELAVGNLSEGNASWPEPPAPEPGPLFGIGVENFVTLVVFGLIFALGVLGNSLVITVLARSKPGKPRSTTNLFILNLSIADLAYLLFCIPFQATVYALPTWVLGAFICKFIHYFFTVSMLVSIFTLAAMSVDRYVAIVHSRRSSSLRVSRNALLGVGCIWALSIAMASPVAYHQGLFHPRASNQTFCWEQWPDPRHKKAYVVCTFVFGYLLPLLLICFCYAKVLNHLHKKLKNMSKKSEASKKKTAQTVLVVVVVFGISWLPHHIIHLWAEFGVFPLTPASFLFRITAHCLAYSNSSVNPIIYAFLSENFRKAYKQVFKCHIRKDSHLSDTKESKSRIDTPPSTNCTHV", "experiment": "Displacement of [125I]-Tyr9-galanin from GalR1 at 10 uM after 1 hr", "in_short": "as §2"}, "[7]": {"target": "T3, Neuropeptide FF receptor 1", "experiment": "Displacement of (D-[125I]Tyr1, MePhe3)-NPFF from NPFFR1 at 10 uM after 2 hrs", "in_short": "as §2"}, "[8]": {"target": "T3, Neuropeptide FF receptor 1", "experiment": "Agonist activity at NPFFR1 expressed in CHO cells assessed as inhibition of forskolin-induced cAMP accumulation at up to 100 uM after 30 mins"}, "[9]": {"species": "Rattus norvegicus", "experiment": "Increase of GnRH release in Wistar-imamichi rat median eminence at 1 uM after 30 mins by double-antibody radioimmunoassay", "type": "functional", "in_short": "(§3)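 Rat median eminence incubated in vitro with peptide. Released GnRH quantified by double-antibody radioimmunoassay with [125I]-labeled GnRH; mean ± SEM of triplicate or more experiments.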"}, "[10]": {"target": "T2, Neuropeptide FF receptor 2", "experiment": "Agonist activity at NPFFR2 expressed in HEK293T cells co-expressing Gqi5 assessed as increase of intracellular calcium mobilization after 1 hr", "type": "functional, cell-based", "conditions": "HEK-293T"}, "[11]": {"target": "T6, Galanin receptor type 2 (Homo sapiens) (UniProt O43603)", "T6 sequence (whole entry)": "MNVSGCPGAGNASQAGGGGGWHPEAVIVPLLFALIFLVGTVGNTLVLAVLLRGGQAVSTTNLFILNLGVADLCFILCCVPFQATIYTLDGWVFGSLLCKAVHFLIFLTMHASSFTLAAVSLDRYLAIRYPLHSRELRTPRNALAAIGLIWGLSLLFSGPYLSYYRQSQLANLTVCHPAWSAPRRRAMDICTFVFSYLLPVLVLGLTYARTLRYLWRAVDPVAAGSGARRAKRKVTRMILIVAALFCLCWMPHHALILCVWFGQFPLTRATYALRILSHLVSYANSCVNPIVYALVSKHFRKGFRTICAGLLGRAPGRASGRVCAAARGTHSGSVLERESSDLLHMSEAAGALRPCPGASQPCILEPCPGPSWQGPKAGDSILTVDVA", "experiment": "Displacement of [125I]-Tyr9-galanin from GalR2 at 10 uM after 1 hr", "in_short": "as §2"}, "[12]": {"target": "T2, Neuropeptide FF receptor 2", "experiment": "Agonist activity at NPFFR2 expressed in CHO cells assessed as inhibition of forskolin-induced cAMP accumulation at up to 100 uM after 30 mins"}, "[13]": {"target": "T3, Neuropeptide FF receptor 1", "experiment": "Agonist activity at NPFFR1 expressed in HEK293T cells co-expressing Gqi5 assessed as increase of intracellular calcium mobilization after 1 hr", "type": "functional, cell-based", "conditions": "HEK-293T"}, "[14]": {"target": "T2, Neuropeptide FF receptor 2", "experiment": "Displacement of (D-[125I]Tyr1, MePhe3)-NPFF from NPFFR2 at 10 uM after 2 hrs", "in_short": "as §2"}, "[15]": {"tested_on": "Rattus norvegicus", "experiment": "Increase of luteinizing hormone level in Wistar-imamichi rat plasma at 0.25 nmol, administered intracerebroventricularly in preoptic area after 3 hrs measured every 6 mins by double-antibody radioimmunoassay", "type": "functional, organism-based", "in_short": "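Male rats given 0.25 nmol peptide into the preoptic area. Blood sampled every 6 min over 3 h; plasma LH expressed as area under the curve. Mean ± SEM of five or more experiments.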"}, "[16]": {"target": "T3, Neuropeptide FF receptor 1", "experiment": "Agonist activity at NPFFR1 expressed in HEK293T cells co-expressing Gqi5 assessed as increase of intracellular calcium mobilization at 0.24 uM after 1 hr", "type": "functional, cell-based", "conditions": "HEK-293T"}, "[17]": {"target": "T7, Prolactin-releasing peptide receptor (Homo sapiens) (UniProt P49683)", "T7 sequence (whole entry)": "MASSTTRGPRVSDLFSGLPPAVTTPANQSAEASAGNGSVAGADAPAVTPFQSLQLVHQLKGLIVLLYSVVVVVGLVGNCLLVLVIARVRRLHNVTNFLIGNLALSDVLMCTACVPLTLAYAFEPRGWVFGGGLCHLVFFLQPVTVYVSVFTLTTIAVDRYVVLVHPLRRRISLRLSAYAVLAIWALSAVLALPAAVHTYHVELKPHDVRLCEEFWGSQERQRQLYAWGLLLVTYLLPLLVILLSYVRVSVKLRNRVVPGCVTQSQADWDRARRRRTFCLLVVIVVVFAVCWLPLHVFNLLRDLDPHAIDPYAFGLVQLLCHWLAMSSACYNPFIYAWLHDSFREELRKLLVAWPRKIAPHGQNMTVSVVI", "experiment": "Displacement of [125I]-prolactin releasing peptide-20 from PrRPR at 10 uM after 30 mins", "in_short": "as §2"}, "[18]": {"species": "Rattus norvegicus", "experiment": "Increase of GnRH release in Wistar-imamichi rat median eminence at 0.1 uM after 30 mins by double-antibody radioimmunoassay", "type": "functional", "in_short": "as §3"}}, "note": "Activity calls are given as the source filed them. The calls are words filed in the database; no cut-off is given here."}
{"compound": "N=C(N)NCCC[C@H](NC(=O)C12CC3CC(CC(C3)C1)C2)C(=O)N[C@@H](Cc1ccccc1)C(N)=O", "values": [{"measurement": "Activity", "setting": "[1]", "value": "inactive"}]}
{"compound": "CC(C)C[C@H](NC(=O)CNC(=O)[C@H](Cc1ccccc1)NC(=O)c1ccc(F)cc1)C(=O)N[C@@H](CCCN=C(N)N)C(=O)N[C@@H](Cc1c[nH]c2ccccc12)C(N)=O", "values": [{"measurement": "IC50", "setting": "[2]", "value": 1800, "unit": "nM"}, {"measurement": "IC50", "setting": "[3]", "value": 160, "unit": "nM"}]}
{"compound": "NC(=O)[C@H](Cc1ccccc1)NC(=O)[C@H](CCCN=C(N)N)NC(=O)C12CC3CC(CC(C3)C1)C2", "values": [{"measurement": "IC50", "setting": "[4]", "value": 830, "unit": "nM"}]}
{"compound": "CC(C)C[C@H](NC(=O)CNC(=O)[C@H](Cc1ccccc1)NC(=O)c1ccc(F)cc1)C(=O)N[C@@H](CCCNC(=N)N)C(=O)N[C@@H](Cc1c[nH]c2ccccc12)C(N)=O", "values": [{"measurement": "Activity", "setting": "[5]", "value": "inactive"}, {"measurement": "Activity", "setting": "[6]", "value": "inactive"}, {"measurement": "Activity", "setting": "[7]", "value": 99.4, "unit": "%"}, {"measurement": "inhibition", "setting": "[8]", "value": "Active"}, {"measurement": "Activity", "setting": "[9]", "value": "Active"}, {"measurement": "Activity", "setting": "[10]", "value": "Dose-dependent effect"}, {"measurement": "Activity", "setting": "[11]", "value": "inactive"}, {"measurement": "inhibition", "setting": "[12]", "value": "Active"}, {"measurement": "Activity", "setting": "[13]", "value": "Dose-dependent effect"}, {"measurement": "Activity", "setting": "[14]", "value": 90.7, "unit": "%"}, {"measurement": "Activity", "setting": "[15]", "value": "Active"}, {"measurement": "Activity", "setting": "[16]", "value": 49, "unit": "%"}, {"measurement": "Activity", "setting": "[17]", "value": 21.1, "unit": "%"}]}
{"compound": "CN(C)c1cccc2c(S(=O)(=O)N3CCC[C@H]3C(=O)N[C@@H](CCC(N)=O)C(=O)N[C@@H](CCCNC(=N)N)C(=O)N[C@@H](Cc3ccccc3)C(N)=O)cccc12", "values": [{"measurement": "IC50", "setting": "[4]", "value": 16000, "unit": "nM"}, {"measurement": "Activity", "setting": "[1]", "value": "inactive"}]}
{"compound": "H-SLAAPQRF-OH", "values": [{"measurement": "IC50", "setting": "[4]", "value": "> 30000", "unit": "nM"}, {"measurement": "IC50", "setting": "[2]", "value": 0.79, "unit": "nM"}, {"measurement": "IC50", "setting": "[3]", "value": 1.9, "unit": "nM"}]}
{"compound": "CC(C)C[C@H](/C=C/CNC(=O)[C@H](Cc1ccccc1)NC(=O)c1ccc(F)cc1)C(=O)N[C@@H](CCCN=C(N)N)C(=O)N[C@@H](Cc1c[nH]c2ccccc12)C(N)=O", "values": [{"measurement": "IC50", "setting": "[2]", "value": 2400, "unit": "nM"}, {"measurement": "IC50", "setting": "[3]", "value": 640, "unit": "nM"}]}
{"compound": "CC(C)C[C@H](/C=C/CNC(=O)[C@H](Cc1ccccc1)NC(=O)c1ccc(F)cc1)C(=O)N[C@@H](CCCNC(=N)N)C(=O)N[C@@H](Cc1c[nH]c2ccccc12)C(N)=O", "values": [{"measurement": "Activity", "setting": "[5]", "value": "inactive"}, {"measurement": "Activity", "setting": "[6]", "value": "inactive"}, {"measurement": "Activity", "setting": "[7]", "value": 88.3, "unit": "%"}, {"measurement": "inhibition", "setting": "[8]", "value": "Active"}, {"measurement": "Activity", "setting": "[9]", "value": "Active"}, {"measurement": "Activity", "setting": "[10]", "value": "Dose-dependent effect"}, {"measurement": "Activity", "setting": "[11]", "value": "inactive"}, {"measurement": "inhibition", "setting": "[12]", "value": "Active"}, {"measurement": "Activity", "setting": "[13]", "value": "Dose-dependent effect"}, {"measurement": "Activity", "setting": "[14]", "value": 95.7, "unit": "%"}, {"measurement": "Activity", "setting": "[15]", "value": "Active"}, {"measurement": "Activity", "setting": "[16]", "value": 52, "unit": "%"}, {"measurement": "Activity", "setting": "[17]", "value": 16.1, "unit": "%"}]}
{"compound": "CC(C)C[C@H](NC(=O)CNC(=O)[C@H](Cc1ccccc1)NC(=O)[C@H](CO)NC(=O)[C@H](CC(N)=O)NC(=O)[C@H](Cc1c[nH]c2ccccc12)NC(=O)[C@H](CC(N)=O)NC(=O)[C@@H](N)Cc1ccc(O)cc1)C(=O)N[C@@H](CCCNC(=N)N)C(=O)N[C@@H](Cc1ccccc1)C(N)=O", "note": "[KISSPEPTIN-10]", "values": [{"measurement": "IC50", "setting": "[2]", "value": 76, "unit": "nM"}, {"measurement": "IC50", "setting": "[3]", "value": 4.7, "unit": "nM"}, {"measurement": "inhibition", "setting": "[8]", "value": "Active"}, {"measurement": "inhibition", "setting": "[12]", "value": "Active"}, {"measurement": "Activity", "setting": "[15]", "value": "Active"}, {"measurement": "Activity", "setting": "[16]", "value": 86, "unit": "%"}, {"measurement": "Activity", "setting": "[18]", "value": "Active"}]}
